Assay outcomes deposited in PubChem BioAssay by several laboratories.
L major viab: Leishmania major promastigote growth inhibition; Leishmania major promastigotes, resazurin fluorescence viability; inhibition, % at 10 µM; AID 1063; actives 9% (n = 200,000); in the data active = inhibition above about 50%;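 also: promastigotes grown with compound for 44 hours at 28 °C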
bCat nuc transl: beta-catenin nuclear translocation modulation. actives 0.3% (n = 190,000). AID 1665. HeLa beta-catenin nuclear translocation, immunofluorescence imaging. nuclear translocation activity, % at 5 µM;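 active = nuclear translocation activity above 50% at 5 µM, with a well cell count of 50 or more; inconclusive = wells under 50 cells across six images, flagged as toxic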;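 also: per-cell ratio of nuclear to cytoplasmic median beta-catenin stain intensity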
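Test system: human HeLa cells, endogenous beta-catenin. Times: 24 h compound exposure, 37°C. Measured by: beta-catenin immunofluorescence imaging with DAPI.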
HSV augment: increases HSV replication in cells | maximum fold increase | actives 0.005% (n = 220,000) | HSV replication augmentation in cells, fold increase | AID 1956; in the data active = maximum fold increase above about 1.5; inconclusive = no clear call, values can overlap the other calls; tested in PC3 cells
Dynein transport: dynein cargo transport inhibition; 3617.4 mouse cells, GR-EGFP nuclear translocation imaging; test concentration mostly 20 µM; stimulated with dexamethasone, 1 µM; active compounds read low; z-score, hits read low; actives 0.47% (n = 220,000);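 active = plate z-score of nuclear minus cytoplasmic receptor signal below a set negative limit, without overly bright fluorescence or cell loss, cut at about -3.5 in these data, passing the limit was not always enough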;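 also: z-score of nuclear minus cytoplasmic ring GR-EGFP intensity difference per well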
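Buffer or medium – tet-free medium with charcoal-stripped serum · Signal – automated 10x imaging of fixed Hoechst-stained cells · Also added – dexamethasone agonist, 1.0 µM final, for 30 min · Incubation – induction 48 h, compound 1 h, agonist 30 min · Read-out – GR-EGFP nuclear translocation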
MT stabilize HCS: microtubule stabilization, imaging screen | HeLa tubulin immunostaining HCS, 24 h; share of cells brighter than vehicle mean+2SD | % tubulin-high responders, % at 10 µM | actives 0.83% (n = 200,000) | AID 2205;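 active = plate Z-score above 3 for both tubulin-high and condensed-nucleus cell shares, with cell loss under 80%, at 10 µM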;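 also: anti alpha tubulin signal scored within the nucleus-defined area of each cell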
L major 1uM: L. major promastigote growth inhibition, 1 uM repeat. shares compounds with L major viab. resazurin fluorescence, 48 h. inhibition, % at 1 µM. actives 13% (n = 1,100). AID 1258;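 active = inhibition above about 50% in both repeat tests, limit read from the data; inconclusive = one repeat under the set limit, the other over it; inactive = both repeats under the set limit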
Dynein confirm: dynein cargo transport inhibition, confirmation. shares compounds with Dynein transport. actives 69% (n = 1,000). AID 463116. calls only at 20 µM. 3617.4 GR-EGFP nuclear translocation imaging, dexamethasone-induced;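 active = inhibition of receptor movement into the nucleus at or above a set limit in both runs, with normal cell brightness and cell count; inconclusive = limit reached in only one run, brightness and count normal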;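 also: dexamethasone at 1 µM final in well for 30 min; nuclear minus cytoplasmic GR-EGFP mean intensity difference in channel 2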
Large screens that a line does not name were inactive (follow-up assays come after a bar, where shown). Sampled rows, rich in hits. Any-hit rate of the full collection: about 8.9%.

CC1=CC(C)C2(CO)COC(c3cccnc3)C1C2C (stereo unspecified)	L major viab 80 | L major 1uM inactive
CCCc1nc2oc3c(N4CCNCC4)ncnc3c2c2c1CCCC2	none (no result: L major viab, HSV augment, Dynein transport, MT stabilize HCS)
COc1ccccc1C(=O)Nc1ccc2c(c1)nc(CCNC(=O)c1ccccc1)n2C	none (no result: L major viab, MT stabilize HCS)
CNC(=O)c1ccc(-c2cc(C(F)(F)F)nn2C)s1	none (no result: L major viab, MT stabilize HCS)
Cc1ccc(NC(=O)O/N=C2\CCCCC2c2ccc([N+](=O)[O-])cc2[N+](=O)[O-])cc1 (stereo unspecified)	L major viab 99.2 (no result: bCat nuc transl, HSV augment) | L major 1uM inactive
O=C1C(Cl)=C(N2CCCCC2)C(=O)C(Cl)=C1c1cnc(N2CCCCC2)s1	L major viab 59, Dynein transport -4.9 | L major 1uM inactive | Dynein confirm active
CCN(C(=O)c1cc2ccccc2oc1=O)c1cccc(C)c1	none (no result: bCat nuc transl)
COc1cc(NC(C)CCCN)c2ncccc2c1Oc1ccccc1 (stereo unspecified)	L major viab 101 | L major 1uM 101
Cc1ccc2c(c1)c(=O)c1c3n2CCN(C(=O)CCl)C3CC1 (stereo unspecified)	L major viab 100 (no result: bCat nuc transl, HSV augment) | L major 1uM 57
C[C@@H]1O[C@@H](O[C@H]2[C@H](Oc3cc(O)c4c(c3)O[C@H](c3ccc(O)cc3)CC4=O)O[C@H](CO)[C@@H](O)[C@@H]2O)[C@H](O)[C@H](O)[C@H]1O	none
CC(C)CNC(=O)C1Nc2ccccc2C2C=CCC12 (stereo unspecified)	none (no result: L major viab, bCat nuc transl, Dynein transport, MT stabilize HCS)
CS(=O)(=O)c1ccc(S(=O)CC(=O)OCc2ccccc2)c([N+](=O)[O-])c1 (stereo unspecified)	L major viab 57 | L major 1uM inactive | Dynein confirm active
Brc1cccc(-c2nnc3sc(CNC4CCCC4)cn23)c1	L major viab 84.8 (no result: bCat nuc transl) | L major 1uM inconclusive
Cc1nn(CCC(=O)NNC(=S)Nc2ccc([N+](=O)[O-])cc2)c(C)c1[N+](=O)[O-]	none
Cc1c(Cl)cccc1NC(=O)CCN1CCCCC1	none
O=C(O)CCC(NC(=O)C(Cc1ccc2c(c1)OCO2)NC(=O)c1ccccc1)C(=O)O (stereo unspecified)	none
FC(F)(F)c1ccc(C2NCCc3sccc32)cc1 (stereo unspecified)	L major viab 93 | L major 1uM inactive
Cc1cc(NC(=O)CSc2nnc(-c3ccc4c(c3)OCCO4)o2)no1	none
Cc1nnc(C)c2c(C)n(C(c3ccccc3)c3ccccc3)c(C)c12	L major viab 100.1 | L major 1uM inactive
CCCCC(=O)Nc1cc(OC)c(NC(=O)C2CCCCC2)cc1OC	none
O=C(CCN1C(=O)/C(=C/c2ccc3c(c2)OCO3)SC1=S)Nc1ccccc1	none
COc1cccc2c1OC[C@@H](CO)[C@H]2N(C)C(=O)Nc1ccc(Cl)cc1	none (no result: bCat nuc transl, Dynein transport)
Cc1ccc(-c2cc[n+](Cc3ccccc3)cc2)cc1	L major viab 92 | L major 1uM inactive
ClCc1nnc(-c2cc3c(s2)CCCC3)o1	L major viab 98, Dynein transport -4.5 | L major 1uM inactive | Dynein confirm inconclusive
CCn1c(=O)cc(OCC(=O)Nc2cccnc2)c2ccccc21	none
CC(=O)C1=NN(c2ccccc2)C(c2cccs2)N1c1ccc(N(C)C)cc1 (stereo unspecified)	L major viab 96 | L major 1uM inactive
O=C(N/N=C/c1c[nH]c2ccccc12)c1cc(-c2ccc(-c3ccccc3)cc2)n[nH]1	none
Cn1c(=O)c2c(nc(N3CCCCCC3)n2CC(=O)c2ccccc2)n(C)c1=O	none
CC(C)(C)C1CCc2sc(-c3nnc(CCl)o3)cc2C1 (stereo unspecified)	L major viab 91, Dynein transport -4.2 (no result: HSV augment) | L major 1uM inactive | Dynein confirm active
Cc1cccc(NC(=O)c2nc[nH]c2C(=O)Nc2cccc(C)c2)c1	none (no result: bCat nuc transl)
O=C1c2cc([N+](=O)[O-])cc3cc([N+](=O)[O-])cc(c23)C(=O)N1c1ccccn1	L major viab 90, Dynein transport -3.5 | L major 1uM inactive | Dynein confirm inactive
Cc1cccc(OCCOC(=O)C2CCN(S(=O)(=O)c3cccs3)CC2)c1	none
COc1ccc(-c2[nH]ncc2CN2CCN(c3ccccn3)CC2)c(OC)c1	none
C(=C\c1nnc2c3ccccc3ncn12)/c1ccccc1	L major viab 55.1 (no result: bCat nuc transl) | L major 1uM inactive
COCCCn1[nH]c2c3c(ccc2c1=O)C(=O)c1ccccc1C3=O	L major viab 93.7 | L major 1uM inactive
CC(=O)C1=C(O)C(=O)N(CCC(=O)O)C1c1ccccc1[N+](=O)[O-] (stereo unspecified)	none
CC1CN(C(=O)C(C)Sc2nnnn2C)CC(C)O1 (stereo unspecified)	none
